Measurements taken from paper PMC12580983 (RSC Advances, 2025).
≈ marks a conversion by molar mass, not a printed value.

Experiments:
A549 cells = experiment: MTT cell viability assay, A549; format: cell-based, Human; details: IC50 Vero cells / IC50 A549 cells
P. falciparum (Pf3D7) [1] = experiment: SYBR green I fluorescence antiplasmodial assay; format: cell-based, Plasmodium falciparum; details: for selectivity index (SI) towards Pf3D7: antimalarial selectivity, way of calculation not stated
Outline: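 Chloroquine-sensitive P. falciparum 3D7 was grown in O+ human erythrocytes (4% haematocrit) in RPMI 1640 with 25 mM HEPES and 0.5% Albumax I, at 37 °C under 5% O2/5% CO2/90% N2. Sorbitol-synchronised rings (2% haematocrit, 1% parasitaemia) got increasing concentrations in water. SYBR Green I was read after 0.08% Triton X-100, 1 h at 37 °C in the dark (ex 485/em 530 nm), chloroquine-well counts subtracted. IC50 came from dose–response curves.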

P. falciparum (Pf3D7) [2] = experiment: Parasitemia and suppression of Pf3D7 culture after 72 h of treatment; format: cell-based, Plasmodium falciparum; details: for percentage suppression of parasitemia: concentration not given

SMILES | Selectivity Index (SI) (A549 cells) | selectivity index (SI) towards Pf3D7 (P. falciparum (Pf3D7) [1]) | % Parasitemia (P. falciparum (Pf3D7) [2]; 12.5 μg mL^−1, 72 h) [%] | % Suppression (P. falciparum (Pf3D7) [2]; 12.5 μg mL^−1, 72 h) [%] | % Parasitemia (P. falciparum (Pf3D7) [2]; 100 μg mL^−1, 72 h) [%] | % Suppression (P. falciparum (Pf3D7) [2]; 100 μg mL^−1, 72 h) [%] | IC50 (P. falciparum (Pf3D7) [1]; Plasmodium falciparum, 72 h, read-out: IC50 µM Pf3D7) [µg/mL] | percentage suppression of parasitemia (P. falciparum (Pf3D7) [2]) [%]
C/C(=N/NC(=O)c1cn(-c2ccccc2)nc1-c1ccccc1)c1c(O)cc(C)oc1=O [3e, (Z)-N′-(1-(4-hydroxy-6-methyl-2-oxo-2H-pyran-3-yl)ethylidene)-1,3-diphenyl-1H-pyrazole-4-carbohydrazide] | 4.56 | 9.48 | 73.81 | 26.19 | 37.62 | 62.38 | – | –
N.N.O=C([O-])C1(C(=O)[O-])CCC1.[Pt+2] [Carboplatin, reference compound] | 2.57 | – | – | – | – | – | – | –
CCN(CC)CCCC(C)Nc1ccnc2cc(Cl)ccc12 (stereo not drawn) [CQ, Chloroquine, reference compound] | – | – | 0.95 | 99.05 | 0.95 | 99.05 | – | –
C/C(=N/NC(=O)c1cn(-c2ccccc2)nc1-c1ccc(Br)cc1)c1c(O)cc(C)oc1=O [3c, (Z)-3-(4-bromophenyl)-N′-(1-(4-hydroxy-6-methyl-2-oxo-2H-pyran-3-yl)ethylidene)-1-phenyl-1H-pyrazole-4-carbohydrazide] | – | – | 52.90 | 47.10 | 5.81 | 94.19 | – | –
N.N.[Cl][Pt][Cl] [Cisplatin, reference compound] | 1.35 | – | – | – | – | – | – | –
C/C(=N/NC(=O)c1cn(-c2ccccc2)nc1-c1ccc(Cl)cc1)c1c(O)cc(C)oc1=O [3b, (Z)-3-(4-chlorophenyl)-N′-(1-(4-hydroxy-6-methyl-2-oxo-2H-pyran-3-yl)ethylidene)-1-phenyl-1H-pyrazole-4-carbohydrazide] | 3.25 | – | 68.38 | 31.62 | 62.57 | 37.43 | – | –
C[C@@H]1C[C@H]2[C@@H]3CCC4=CC(=O)C=C[C@]4(C)[C@@]3(F)[C@@H](O)C[C@]2(C)[C@@]1(O)C(=O)CO [Dexamethasone, reference compound] | 0.23 | – | – | – | – | – | – | –
C/C(=N/NC(=O)c1cn(-c2ccccc2)nc1-c1ccc(C)cc1)c1c(O)cc(C)oc1=O [3d, (Z)-3-(4-methylphenyl)-N′-(1-(4-hydroxy-6-methyl-2-oxo-2H-pyran-3-yl)ethylidene)-1-phenyl-1H-pyrazole-4-carbohydrazide] | – | 18.38 | 42.19 | 57.81 | 2.47 | – | 5.2 (≈ 11.8 µM) | 97
C/C(=N/NC(=O)c1cn(-c2ccccc2)nc1-c1ccc(F)cc1)c1c(O)cc(C)oc1=O [3a, (Z)-3-(4-fluorophenyl)-N′-(1-(4-hydroxy-6-methyl-2-oxo-2H-pyran-3-yl)ethylidene)-1-phenyl-1H-pyrazole-4-carbohydrazide] | 2.78 | – | 93.33 | 6.67 | 2.95 | – | – | 97
